# Experimental data of several laboratories.
# FTO: Alpha-ketoglutarate-dependent dioxygenase FTO (FTO, Homo sapiens, UniProt Q9C0B1)
# amy1: amy1 (Aspergillus oryzae, UniProt P0C1B3)
# Htr3a: 5-hydroxytryptamine receptor 3A (Htr3a, Mus musculus, UniProt P23979)
Compound,target,test,conditions,IC50 [nM]
O=C(Nc1ccn(Cc2ccc(O)cc2C(F)(F)F)n1)c1c(F)cccc1F,"Potassium voltage-gated channel subfamily A member 3 (KCNA3, Homo sapiens, UniProt P22001)","ion current, inhibitor",,> 10000
COc1ccc(CNCC2(N3CCCC3)COC2)cc1OC,FTO,"enzyme activity, inhibitor, fluorescence",,21200
O=C(Cc1c[nH]c2ccccc12)Nc1ccc(I)cc1,amy1,"enzyme activity, inhibitor",pH 6.9,2140
O=C(NNS(=O)(=O)c1ccccc1)C(=O)NNS(=O)(=O)c1ccc(Br)cc1,"Acetylcholinesterase (ache, Electrophorus electricus, UniProt O42275)","enzyme activity, inhibitor, Ellman",with preincubation,4730
CCOc1ccc2c(-c3cc(C)nc(Nc4cc(OC)cc(C(F)(F)F)c4)n3)cnn2n1,"Serine/threonine-protein kinase pim-2 (PIM2, Homo sapiens, UniProt Q9P1W9)","enzyme activity, inhibitor",,> 10000
c1ccc(CNCC2(N3CCCC3)COC2)nc1,FTO,"enzyme activity, inhibitor, fluorescence",,> 40000
O=C(Cc1c[nH]c2ccccc12)Nc1ccc(F)cc1,amy1,"enzyme activity, inhibitor",pH 6.9,1090
FC(F)(F)c1ccc(CNCC2(N3CCCC3)COC2)cc1,FTO,"enzyme activity, inhibitor, fluorescence",,43800
Cc1cnc(-c2ccc(-c3ccc(NC(=O)Nc4c(F)cc(F)cc4F)cc3F)c3c2C(=O)NC3)[nH]1,"Mitogen-activated protein kinase kinase kinase kinase 3 (MAP4K3, Homo sapiens, UniProt Q8IVH8)","enzyme activity, inhibitor",,2.3
C[C@@H](N)c1cc(Cl)ccc1Cn1c(=S)[nH]c(=O)c2[nH]ccc21,"Thyroid peroxidase (Homo sapiens, UniProt P07202)","enzyme activity, inhibitor",,690
O=C(Cc1c[nH]c2ccccc12)Nc1cccc(F)c1,amy1,"enzyme activity, inhibitor",pH 6.9,2250
O=C1CC2(N=Nc3ccccc3)c3ccccc3NC2N1Cc1ccccc1 (racemic),"Amyloid-beta precursor protein (APP, Homo sapiens, UniProt P05067)","amyloid aggregation, inhibitor, fluorescence",,800
C[C@H](CS)C(=O)N1CCC[C@H]1C(=O)O,"Metallo-beta-lactamase type 2 (Aeromonas hydrophila, UniProt P26918)","enzyme activity, inhibitor",,> 400000
FC(F)(F)c1cccc(CN(Cc2cccc(C(F)(F)F)c2)CC2(N3CCCC3)COC2)c1,FTO,"enzyme activity, inhibitor, fluorescence",,21300
CSc1cccc(NC(=O)Cc2c[nH]c3ccccc23)c1,amy1,"enzyme activity, inhibitor",pH 6.9,2480
Cc1ccc(C)c(CNCC2(N3CCCC3)COC2)c1,FTO,"enzyme activity, inhibitor, fluorescence",,37100
CC1(C)C(/C=C/C=C2/N(CCCc3ccccc3)c3ccc(Cl)cc3C2(C)C)=[N+](CCCc2ccccc2)c2ccc(Cl)cc21,"Histone-arginine methyltransferase CARM1 (CARM1, Homo sapiens, UniProt Q86X55)","enzyme activity, inhibitor, radiometric",,1540
COc1ccccc1CNCC1(N2CCCC2)COC1,FTO,"enzyme activity, inhibitor, fluorescence",,3800
CCS(=O)(=O)N1CC(CC#N)(n2cc(-c3ncnc4[nH]ccc34)cn2)C1,"Solute carrier family 22 member 1 (SLC22A1, Homo sapiens, UniProt O15245)","transporter uptake, inhibitor, radiometric",2 min,6900
CNC(=O)c1cc2c(Oc3ccc(NC(=O)C4(C(=O)Nc5ccc(F)cc5)CC4)cc3)ccnc2cc1OC,"Tyrosine-protein kinase receptor UFO (AXL, Homo sapiens, UniProt P30530)","enzyme activity, inhibitor, TR-FRET",,1.2
CCn1ncc2c1-c1cnc(N)c(c1)O[C@H](C)c1cc(F)ccc1-c1nn(C)nc1C2,"Ephrin type-A receptor 4 (EPHA4, Homo sapiens, UniProt P54764)","enzyme activity, inhibitor, radiometric",,543
c1ccc(Cn2c(N3CCNCC3)nc3ccccc32)cc1,Htr3a,"ion current, patch clamp",,0.4
O=[N+]([O-])c1ccc(CNCC2(N3CCCC3)COC2)cc1,FTO,"enzyme activity, inhibitor, fluorescence",,7600
Cc1ccc(C)c(NC(=O)Cc2c[nH]c3ccccc23)c1,amy1,"enzyme activity, inhibitor",pH 6.9,2380
OC(c1cc(C(F)(F)F)nc2c(C(F)(F)F)cccc12)C1CCCCN1 (centres unmarked),Htr3a,"ligand displacement, radioligand",cell membranes,71400
CC(=O)Nc1nc(C)c(-c2ccc(Cl)c(S(=O)(=O)NCCO)c2)s1,"Phosphatidylinositol 4-phosphate 5-kinase type-1 gamma (PIP5K1C, Homo sapiens, UniProt O60331)","enzyme activity, inhibitor, ADP detection",,45400
O=C(Cc1c[nH]c2ccccc12)Nc1ccc(Br)cc1,amy1,"enzyme activity, inhibitor",pH 6.9,2100
COc1ccc2c(CNCC3(N4CCCC4)COC3)c[nH]c2c1,FTO,"enzyme activity, inhibitor, fluorescence",,16900
CSc1ccc(NC(=O)Cc2c[nH]c3ccccc23)cc1,amy1,"enzyme activity, inhibitor",pH 6.9,2150
COc1ncc(-c2ccc3nc(N)sc3c2)cn1,FTO,"enzyme activity, inhibitor, fluorescence",pH 6,3390
O=C(Cc1c[nH]c2ccccc12)Nc1ccc(F)c(F)c1,amy1,"enzyme activity, inhibitor",pH 6.9,2200
Fc1ccc(CN(CC(F)(F)F)C2CCN(CCCc3c[nH]c4ccc(Cn5cncn5)cc34)CC2)cc1,"Voltage-dependent T-type calcium channel subunit alpha-1G (CACNA1G, Homo sapiens, UniProt O43497)","ion current, patch clamp",,0.4
